Measurements reported in the RNAGym collection of RNA variant scans (doi:10.1126/science.aae0568).
This sample holds only a part of the variants without activity.

B1: tRNA (parent)
chain: GUUCCGUUGGCGUAAUGGUAACGCGUCUCCCUCCUAAGGAGAAGACUGCGGGUUCGAGUCCCGUACGGAACG

Variants of: B1
Test: yeast fitness relative to wild type (ratio to wild type); higher = fitter; tRNA-Arg(CCU), competitive growth, 37 C, YPD
Procedure, shortened: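 Gene amplicons from the start population and from each of six end populations were read by 100-nucleotide paired-end sequencing. Those end populations came from pooled Saccharomyces cerevisiae strains carrying tRNA-Arg(CCU) gene variants at the native locus, competed in YPD at 37°C for 24 hours. Fitness relative to wild type was worked out from changes in genotype frequencies. Genotypes needed ≥ 100 starting reads, and estimates < 0.5 were set to 0.5.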
U19C C31U C34U A57C showed a yeast fitness of no more than 0.5.
In the case of U19C C31U G56A G68C, the yeast fitness is reported as no more than 0.5.
Work on U19C C33A C34G yielded a yeast fitness of no more than 0.5.
In the case of U19C C34A, the yeast fitness is reported as 0.76.
With U19C C34A G50C G56A the yeast fitness was 0.55.
U19C C34U A43U G63A A70C showed a yeast fitness of no more than 0.5.
For U19C C46A A57C A70C, the yeast fitness was no more than 0.5.
U19C C46A C60G G67C gave a yeast fitness of no more than 0.5.
Work on U19C C46U A69U yielded a yeast fitness of 0.804.
With U19C C49A A57C the yeast fitness was 0.599.
For U19C C49A C55U, the yeast fitness was no more than 0.5.
Variant U19C C49A G68C has a yeast fitness of no more than 0.5.
Variant U19C C55A has a yeast fitness of 0.601.
For U19C C55A C66A, the yeast fitness was no more than 0.5.
With U19C C55U C61A the yeast fitness was no more than 0.5.
In the case of U19C C60U C62U A69G, the yeast fitness is reported as no more than 0.5.
U19C C61U gave a yeast fitness of 0.925.
U19C C62A gave a yeast fitness of 0.713.
U19C C62G showed a yeast fitness of 0.832.
U19C G23C C61G gave a yeast fitness of no more than 0.5.
U19C G23C U53C showed a yeast fitness of 0.562.
U19C G25C G51C C60U G67A showed a yeast fitness of 0.545.
For U19C G38A, the yeast fitness was 1.01.
With U19C G38A G41A the yeast fitness was 0.577.
With U19C G38C C62G the yeast fitness was no more than 0.5.
With U19C G38C G44C C46A A70G the yeast fitness was 0.574.
In the case of U19C G39C G41C, the yeast fitness is reported as 0.51.
U19C G41C gave a yeast fitness of 0.987.
Work on U19C G44C A69U yielded a yeast fitness of 0.762.
U19C G44C G58A A65G showed a yeast fitness of 0.987.
Variant U19C G48A G50A has a yeast fitness of 0.693.
With U19C G48A G58C C61A the yeast fitness was no more than 0.5.
Variant U19C G48C has a yeast fitness of 0.922.
For U19C G48C C55U, the yeast fitness was no more than 0.5.
U19C G48C G56A A69C gave a yeast fitness of 0.642.
U19C G50A C55A A65U showed a yeast fitness of no more than 0.5.
U19C G50A C55A G63A C66A showed a yeast fitness of no more than 0.5.
U19C G56A gave a yeast fitness of 0.91.
In the case of U19C G58A, the yeast fitness is reported as 0.961.
For U19C G63A, the yeast fitness was 0.918.
With U19C G68C the yeast fitness was 0.83.
In the case of U19C U26A U32A, the yeast fitness is reported as 0.541.
With U19C U26C the yeast fitness was 0.928.
In the case of U19C U26C G41C A43U A57G, the yeast fitness is reported as no more than 0.5.
Variant U19C U26C G44A has a yeast fitness of 0.521.
For U19C U26G, the yeast fitness was 0.815.
U19C U26G A36C gave a yeast fitness of no more than 0.5.
U19C U28C C29G A57U showed a yeast fitness of no more than 0.5.
In the case of U19C U28C C46A A70C, the yeast fitness is reported as 0.545.
Work on U19C U28C C46U yielded a yeast fitness of 0.712.
Work on U19C U28C G48C A70C yielded a yeast fitness of no more than 0.5.
Work on U19C U28C G68C yielded a yeast fitness of 0.67.
With U19C U32A A37C C55G the yeast fitness was no more than 0.5.
Variant U19C U32A G67A has a yeast fitness of 0.65.
U19C U32C gave a yeast fitness of 0.926.
Variant U19C U32C C33G C34U U54A C66U has a yeast fitness of no more than 0.5.
With U19C U32G C33G the yeast fitness was no more than 0.5.
U19C U53C showed a yeast fitness of 0.694.
In the case of U19C U54A, the yeast fitness is reported as 0.559.
U19C U54C showed a yeast fitness of 0.879.
U19G A20C U26C G41A G63A C66U gave a yeast fitness of no more than 0.5.
For U19G A20U A69U, the yeast fitness was 0.86.
For U19G A20U C27A, the yeast fitness was 0.587.
Work on U19G A20U C27G yielded a yeast fitness of no more than 0.5.
U19G A20U C27G G58A showed a yeast fitness of 0.527.
For U19G A20U C30U G48A A70U, the yeast fitness was no more than 0.5.
Work on U19G A20U G52A yielded a yeast fitness of 0.698.
U19G A20U U26A G38C A45G C46G G50A G56C gave a yeast fitness of no more than 0.5.
U19G A20U U53A G56A A65U gave a yeast fitness of no more than 0.5.
Variant U19G A21G has a yeast fitness of 1.05.
U19G A21U C29G gave a yeast fitness of 0.62.
With U19G A21U C46U C66U the yeast fitness was 0.532.
Work on U19G A37G yielded a yeast fitness of 0.76.
In the case of U19G A37G C66U, the yeast fitness is reported as 0.639.
For U19G A40C, the yeast fitness was 0.732.
Variant U19G A40G C55G A65C has a yeast fitness of no more than 0.5.
For U19G A42C A43C, the yeast fitness was 0.951.
U19G A42U C55U gave a yeast fitness of 0.692.
With U19G A43C the yeast fitness was 0.971.
For U19G A43C G63U U64A, the yeast fitness was no more than 0.5.
With U19G A43C U53C C55G G67C A69C the yeast fitness was no more than 0.5.
With U19G A43U the yeast fitness was 1.04.
U19G A57G gave a yeast fitness of 0.611.
Work on U19G A57G C66U yielded a yeast fitness of no more than 0.5.
U19G A65G showed a yeast fitness of 1.03.
U19G A69C gave a yeast fitness of 0.856.
With U19G A69U the yeast fitness was 0.892.
For U19G A70C, the yeast fitness was 0.999.
In the case of U19G A70U, the yeast fitness is reported as 1.02.
Work on U19G C22G C34U C61G yielded a yeast fitness of no more than 0.5.
With U19G C22U A37G C66U A69U the yeast fitness was 0.61.
U19G C22U C31U A40U G67A gave a yeast fitness of 0.637.
U19G C22U C49U C62A gave a yeast fitness of no more than 0.5.
For U19G C24A A40C A45U, the yeast fitness was no more than 0.5.
With U19G C24A C30U the yeast fitness was no more than 0.5.
In the case of U19G C24A C34G, the yeast fitness is reported as 0.75.
With U19G C24G U28C the yeast fitness was 0.681.
For U19G C27G, the yeast fitness was 0.776.
For U19G C27G A65C C66G, the yeast fitness was 0.907.
For U19G C27U A42C, the yeast fitness was no more than 0.5.
With U19G C29A A45U the yeast fitness was no more than 0.5.
In the case of U19G C29A A69U, the yeast fitness is reported as no more than 0.5.
In the case of U19G C29U, the yeast fitness is reported as 0.795.
Work on U19G C29U A70C yielded a yeast fitness of no more than 0.5.
U19G C30U C55U A57G showed a yeast fitness of no more than 0.5.
In the case of U19G C31U U32A A45U A70U, the yeast fitness is reported as no more than 0.5.
Work on U19G C33G A37C C49G yielded a yeast fitness of no more than 0.5.
U19G C33G U47A showed a yeast fitness of 0.542.
In the case of U19G C34G A69C, the yeast fitness is reported as 0.504.
U19G C34U showed a yeast fitness of 0.687.
With U19G C46G A57C the yeast fitness was no more than 0.5.
In the case of U19G C49A C62G C66U A70G, the yeast fitness is reported as no more than 0.5.
With U19G C49U the yeast fitness was 0.859.
In the case of U19G C49U C62A, the yeast fitness is reported as 0.598.
With U19G C55G C66U the yeast fitness was 0.536.
U19G C55U gave a yeast fitness of 0.762.
U19G C60U C61G G67A gave a yeast fitness of no more than 0.5.
Work on U19G C61U yielded a yeast fitness of 0.77.
Variant U19G C62U has a yeast fitness of 0.857.
With U19G G38C the yeast fitness was 0.637.
U19G G44A C46G gave a yeast fitness of 0.946.
Variant U19G G48C has a yeast fitness of 0.948.
With U19G G50U G58A C66U the yeast fitness was 0.541.
Variant U19G G52C C62A has a yeast fitness of no more than 0.5.
U19G G56A C60U gave a yeast fitness of 0.69.
For U19G G63C A69U, the yeast fitness was no more than 0.5.
In the case of U19G G68C, the yeast fitness is reported as 0.802.
Variant U19G U26A U28C has a yeast fitness of no more than 0.5.
For U19G U28A, the yeast fitness was 0.613.
In the case of U19G U28C A42C, the yeast fitness is reported as 0.669.
Work on U19G U28G A36U C46U C61U yielded a yeast fitness of no more than 0.5.
U19G U32G gave a yeast fitness of 0.62.
Variant U19G U35C A43C G52C U54A has a yeast fitness of no more than 0.5.
U19G U47A showed a yeast fitness of 0.771.
Work on A20C yielded a yeast fitness of 1.01.
Variant A20C A21C A45G has a yeast fitness of no more than 0.5.
Work on A20C A21C C61A G67C yielded a yeast fitness of no more than 0.5.
For A20C A21C G23C C30G A65U C66U, the yeast fitness was no more than 0.5.
Variant A20C A21G has a yeast fitness of 0.953.
In the case of A20C A21G A45C, the yeast fitness is reported as 0.687.
A20C A21G A45U G67C gave a yeast fitness of 0.61.
Work on A20C A21G A57C yielded a yeast fitness of 0.531.
A20C A21G A69C showed a yeast fitness of 0.825.
A20C A21G G67C gave a yeast fitness of 0.712.
For A20C A21U A42U, the yeast fitness was no more than 0.5.
A20C A21U C27G A42U A69C gave a yeast fitness of no more than 0.5.
Variant A20C A21U C27G U32C U35G has a yeast fitness of no more than 0.5.
For A20C A21U C31U C60U A65U, the yeast fitness was no more than 0.5.
A20C A36C G41C G67C A69G showed a yeast fitness of no more than 0.5.
For A20C A36G, the yeast fitness was 0.908.
A20C A36G G48A G50C showed a yeast fitness of no more than 0.5.
Variant A20C A36U G39C has a yeast fitness of 0.618.
A20C A36U U53A gave a yeast fitness of no more than 0.5.
For A20C A37C A43G C62U, the yeast fitness was no more than 0.5.
Variant A20C A37C C66U has a yeast fitness of no more than 0.5.
A20C A37C G41C G51C gave a yeast fitness of no more than 0.5.
With A20C A37G A42G G68C the yeast fitness was no more than 0.5.
A20C A37G A45C gave a yeast fitness of no more than 0.5.
In the case of A20C A40C G48C, the yeast fitness is reported as 0.719.
Variant A20C A40G has a yeast fitness of 0.647.
Variant A20C A40G A65G has a yeast fitness of 0.57.
A20C A40G C60G gave a yeast fitness of no more than 0.5.
Work on A20C A40G C62G yielded a yeast fitness of 0.864.
With A20C A40U A65U G67C the yeast fitness was no more than 0.5.
A20C A42C A69U showed a yeast fitness of 0.576.
With A20C A42C G48A the yeast fitness was 0.591.
Variant A20C A42U has a yeast fitness of 0.782.
